Calls of active or inactive are those of the source. The rule behind the calls is not given here.
Columns and labels:
[1] = Cytotoxicity against mouse RAW264.7 cells assessed as reduction in cell viability after 48 hrs by resazurin assay; assay type: cell-based
How it was run: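 RAW 264.7 macrophages at 2.10⁴/well were preincubated 24 h, then exposed 48 h at 37 °C, 5% CO2 to two-fold dilutions in DMEM. Resazurin was added for 4 h in the dark and read at OD570/OD600. Result given as CC50.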

[2] = tested on: Trypanosoma brucei brucei; assay: Antitrypanosomal activity against Trypanosoma brucei brucei CMP infected in Swiss mouse assessed as change in mean survival time at 100 mg/kg, ip administered as single dose measured up to 30 days; assay type: functional
How it was run: (§1)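 Swiss mice infected ip with 10,000 T. b. brucei CMP trypanosomes, randomly grouped (six per batch), then given one ip dose of 100 or 10 mg/kg; controls received pentamidine, melarsamine or excipient. Parasitemia followed at days 2, 3, 4 and 30; deaths recorded by day post-treatment; efficacy as mean survival time minus that of excipient-treated controls (days ± SD).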

[3] = Selectivity index, ratio of CC50 for mouse RAW264.7 cells to IC50 for Trypanosoma brucei gambiense FeoITMAP/1893; assay type: toxicity; details: read-out: Ratio CC50/IC50
[4] = Stability in human plasma by HPLC analysis; assay type: ADME, cell-free; details: read-out: Stability
How it was run: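 Human plasma was diluted 10-fold in PBS and incubated with 1 mM compound solutions for 0, 2 and 12 h at 37 °C. Samples were quenched with ice-cold acetonitrile, centrifuged, filtered and analysed by C18 reversed-phase HPLC at 25 °C.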

[5] = tested on: Trypanosoma brucei gambiense; assay: Trypanocidal activity against Trypanosoma brucei gambiense FeoITMAP/1893 after 72 hrs by resazurin dye based assay; assay type: functional, organism-based; details: FeoITMAP/1893, 72 h
How it was run: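 T. b. gambiense Feo was grown in supplemented IMDM with 10% FBS. Cells at 4.10⁴/mL were exposed 72 h at 37 °C, 5% CO2 in the dark to two-fold dilutions. Resazurin (450 µM solution) was added for 6 h and read at OD570/OD600. Result given as IC50; pentamidine was the reference.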

[6] = Stability in human liver S9 fraction at 0.1 to 1 mM up to 12 hrs in absence of NADPH; assay type: ADME, subcellular; details: s9, 12 h, 1000 µM
How it was run: (§2)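 Pooled human liver S9 was diluted 20-fold in PBS (1 mg/ml protein). Compound solutions of 100 μM and 1 mM were incubated 0 and 12 h at 37 °C, with or without 1 mM NADPH.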

[7] = Stability in human liver S9 fraction at 0.1 to 1 mM up to 12 hrs in presence of NADPH; assay type: ADME, subcellular; details: s9, 12 h, 1000 µM; how it was run: as §2
Mus musculus [8] = assay: Toxicity in Swiss mouse assessed as death at 100 mg/kg, ip administered as single dose measured up to 30 days; assay type: organism-based; details: in vivo, 720 h; how it was run: as §1
Leishmania donovani [9] = assay: Antileishmanial activity against Leishmania donovani infected in Balb/c mouse at 2 mg/kg/day, ip for 5 consecutive days; assay type: functional, organism-based
How it was run: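 Balb/c mice infected with L. donovani; 2 mg/kg/day given intraperitoneally on five consecutive days, total 10 mg/kg.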

Mus musculus [10] = assay: Toxicity in Swiss mouse assessed as death at 10 mg/kg, ip administered as single dose measured up to 30 days; assay type: organism-based; details: in vivo, 720 h; how it was run: as §1
Leishmania donovani [11] = assay: Antiparasitic activity against Leishmania donovani LV9 axenic amastigotes incubated for 72 hrs by resazurin dye based assay; assay type: functional, organism-based; details: LV9, 72 h
How it was run: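 LV9 axenic amastigotes were derived from promastigotes in M-199 at pH 5.5, 37 °C, 5% CO2, and used in log phase. Cells at 10⁶/mL were exposed 72 h to two-fold dilutions from 100 to 0.02 μM. Resazurin was then added for 24 h in the dark and read at OD570/OD600. IC50 is relative to excipient-only controls; miltefosine was the reference.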

Leishmania donovani [12] = assay: Antiparasitic activity against Leishmania donovani LV9 axenic intramacrophage amastigotes infected in mouse RAW264.7 cells incubated for 48 hrs by Sybr Green 1 dye based fluorescence assay; assay type: functional, organism-based; details: LV9, RAW264.7, 48 h
How it was run: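 RAW 264.7 cells at 2.10⁴/well were infected 24 h with axenic amastigotes at a 16:1 parasite to macrophage ratio, then extracellular parasites were removed. Cells were treated 48 h with two-fold dilutions from 100 µM. They were then lysed (freeze-thaw, proteinase K, 55 °C overnight) and total DNA read by SYBR Green I fluorescence against untreated infected cells. Result given as IC50.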

[13] = tested on: Trypanosoma brucei brucei; assay: Antitrypanosomal activity against Trypanosoma brucei brucei CMP infected in Swiss mouse assessed as change in mean survival time at 10 mg/kg, ip administered as single dose measured up to 30 days; assay type: functional; how it was run: as §1

`NC1CCC(NCCCN(Cc2ccc(F)cc2)Cc2ccc(F)cc2)CC1` (stereo not drawn) showed a CC50 at 48 h [1] of 4.4 µM, a Survival [2] of -2.3 days and a selectivity ratio [3] of 11. For the same compound, the half-life [4] was > 12 h, the IC50 [5] was 0.4 µM and the Stability [6] was “Stable”. For the same compound, the Stability [7] was “Stable”, the Activity (Mus musculus [8]) was “Toxic” and the Activity (Leishmania donovani [9]) was “inactive”. For the same compound, the Activity (Mus musculus [10]) was “Non-Toxic”, the IC50 (Leishmania donovani [11]) was 44.4 µM and the IC50 (Leishmania donovani [12]) was 12.4 µM. It also gave a Survival [13] of 0 days.
